Data on 20 compounds can be found in ChEMBL document CHEMBL4610005, “Discovery of a new class of PROTAC BRD4 degraders based on a dihydroquinazolinone derivative and lenalidomide/pomalidomide” (Bioorg Med Chem, 2020).

In test [1] the target is T1, Bromodomain-containing protein 4 (Homo sapiens, UniProt O60885).
Test [2] addresses T1, Bromodomain-containing protein 4. To be noted: at 500 nM.
Another test deals with HL-60. Put plainly: Antiproliferative activity against human HL60 cells assessed as reduction in cell viability at 2.5 uM incubated for 72 hrs by cell titer glo assay. The format is functional, cell-based. The method in brief: (§1)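 Cells seeded and held 24 h at 37 °C, 5% CO2, then exposed to compound at a single 2.5 μM for 72 h under the same conditions. Viability was read by CellTiter-Glo luminescence after 10 min shaking and 2 min signal stabilisation at room temperature. Percent inhibition is the mean of three independent experiments.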
For orientation: ATP-based viability assays read luminescence as a measure of living cells.

The next test has as its system Raji. The test can be described thus: Antiproliferative activity against human Raji cells assessed as reduction in cell viability at 2.5 uM incubated for 72 hrs by cell titer glo assay. Type of test: functional, cell-based. An outline of the steps:
as §1

Test [3] has as its system THP-1. The test can be described thus: Antiproliferative activity against human THP1 cells assessed as reduction in cell viability at 2.5 uM incubated for 72 hrs by cell titer glo assay. Type of test: functional, cell-based. An outline of the steps:
as §1

Test [4] relates to THP-1. Put plainly: Antiproliferative activity against human THP1 cells assessed as reduction in cell viability incubated for 72 hrs by cell titer glo assay. Type of test: functional, cell-based. To be noted: THP-1, 72 h. The method in brief: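 THP-1 cells were seeded and held 24 h at 37 °C, 5% CO2, then given serially diluted compound in medium for 72 h. Proliferation was read by CellTiter-Glo luminescence. IC50 was fitted from the dose-response and reported as mean ± SD of three independent assays.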

Test [5] addresses T1, Bromodomain-containing protein 4. This is another data set of the same source.
In test [6] the target is T2, Protein cereblon/Bromodomain-containing protein 4 (Homo sapiens) (UniProt O60885+Q96SW2). The test can be described thus: Protac activity at CRBN/BRD4 in human THP1 cells assessed as decrease in c-Myc suppression at 1 uM incubated for 3 hrs by Western blot analysis. Type of test: cell-based. To be noted: THP-1. An outline of the steps:
(§2)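 THP-1 cells were plated at 2×10^6 cells/well and treated for 3 h. Lysis was in RIPA buffer with protease inhibitors. 30 μg of lysate per lane was run on SDS-PAGE and blotted to PVDF. Membranes were probed with antibodies to BRD4 and c-Myc, with GAPDH as loading control.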
A general note: In western blotting, separated proteins are transferred to a membrane and probed.

The target in test [7] is T2, Protein cereblon/Bromodomain-containing protein 4 (Homo sapiens). Put plainly: Protac activity at CRBN/BRD4 in human THP1 cells assessed as increase in BRD4 degradation at 3 uM incubated for 3 hrs by Western blot analysis. The format is cell-based. To be noted: THP-1. An outline of the steps:
as §2

Activity calls are given as the source filed them. The rule behind the calls is not given here.

T2 sequence (Q96SW2 whole entry, looked up, other chains not shown): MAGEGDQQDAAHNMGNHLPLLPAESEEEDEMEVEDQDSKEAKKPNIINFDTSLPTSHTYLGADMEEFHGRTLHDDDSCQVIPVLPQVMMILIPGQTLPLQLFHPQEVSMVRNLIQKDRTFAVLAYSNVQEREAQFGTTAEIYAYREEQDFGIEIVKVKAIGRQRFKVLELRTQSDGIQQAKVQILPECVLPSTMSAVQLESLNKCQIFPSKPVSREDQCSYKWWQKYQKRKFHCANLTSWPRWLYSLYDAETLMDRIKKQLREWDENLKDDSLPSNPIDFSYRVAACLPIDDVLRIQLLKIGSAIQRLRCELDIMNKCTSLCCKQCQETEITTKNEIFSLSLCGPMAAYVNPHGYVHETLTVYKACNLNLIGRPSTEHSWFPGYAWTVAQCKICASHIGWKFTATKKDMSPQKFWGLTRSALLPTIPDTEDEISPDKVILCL

A word on the IC50: it is the point on the concentration scale where inhibition reaches its midpoint. A word on the inhibition: it is the relative decrease from the control value, in per cent. The compound `Cc1noc(C)c1-c1ccc2c(c1)C(c1ccccc1)N(CC(=O)NCCCC(=O)Nc1cccc3c1CN(C1CCC(=O)NC1=O)C3=O)C(=O)N2C` (stereo unspecified) came in with an IC50 in [1] of 138 nM. Moreover, the inhibition in test [2] was determined as 89%.

With `Cc1noc(C)c1-c1ccc2c(c1)C(c1ccccc1)N(Cc1cn(CCOCC(=O)Nc3cccc4c3CN(C3CCC(=O)NC3=O)C4=O)nn1)C(=O)N2C` (stereo unspecified), the IC50 in test [1] turned out to be 14.2 nM; in the test on THP-1 [4] it was 1830 nM. The inhibition result in the test on HL-60, with Raji and in the test on THP-1 [3] was “Active” in each case. The inhibition in test [2] amounted to 99%.

Compound `Cc1noc(C)c1-c1ccc2c(c1)C(c1ccccc1)N(CCCCCCC(=O)Nc1cccc3c1CN(C1CCC(=O)NC1=O)C3=O)C(=O)N2C` (stereo unspecified) showed an IC50 in test [1] of 118 nM. The compound further returned an inhibition in test [2] of 96%.

For the compound `Cc1noc(C)c1-c1ccc2c(c1)C(c1ccccc1)N(C)C(=O)N2` (stereo unspecified), in [5], the IC50 amounted to 44 nM.

Take `Cc1noc(C)c1-c1ccc2c(c1)C(c1ccccc1)N(Cc1cn(CCOCC(=O)Nc3cccc4c3C(=O)N(C3CCC(=O)NC3=O)C4=O)nn1)C(=O)N2C` (stereo unspecified): the IC50 in test [1] is 41.8 nM; in the test on THP-1 [4], 810 nM. Besides, the inhibition entry with HL-60, in the test on Raji and in the test with THP-1 [3] was “Active” throughout. Besides, the outcome in test [6] was Active. The inhibition in test [2] is 99%.

`Cc1noc(C)c1-c1ccc2c(c1)C(c1ccccc1)N(CC(=O)NCCCCCCCC(=O)Nc1cccc3c1CN(C1CCC(=O)NC1=O)C3=O)C(=O)N2C` (stereo unspecified): the midpoint of inhibition in test [1], the IC50, lay at 68.3 nM. This compound also gave an inhibition in test [2] of 96%.

In [1], `Cc1noc(C)c1-c1ccc2c(c1)C(c1ccccc1)N(Cc1cn(CCOCCOCC(=O)Nc3cccc4c3CN(C3CCC(=O)NC3=O)C4=O)nn1)C(=O)N2C` (stereo unspecified) displayed an IC50 of 15.4 nM. Also, the inhibition entry in the test with HL-60, in the test with Raji and in the test on THP-1 [3] was “Active” each time. For the same compound, in [2], the inhibition is 100%.

In turn, `Cc1noc(C)c1-c1ccc2c(c1)C(c1ccccc1)N(CC(=O)NCCCCC(=O)Nc1cccc3c1CN(C1CCC(=O)NC1=O)C3=O)C(=O)N2C` (stereo unspecified) displayed an IC50 in test [1] of 134 nM. For the same compound, in test [2], the inhibition stood at 91%.

In test [1], `Cc1noc(C)c1-c1ccc2c(c1)C(c1ccccc1)N(CCCCC(=O)Nc1cccc3c1CN(C1CCC(=O)NC1=O)C3=O)C(=O)N2C` (stereo unspecified) came in with an IC50 of 144 nM. The inhibition in [2] is 90%.

On to `Cc1noc(C)c1-c1ccc2c(c1)C(c1ccccc1)N(Cc1cn(CCOCCOCCOCC(=O)Nc3cccc4c3CN(C3CCC(=O)NC3=O)C4=O)nn1)C(=O)N2C` (stereo unspecified), for which the IC50 in test [1] was found to be 22.1 nM. The inhibition result in the test with HL-60, with Raji and in the test with THP-1 [3] was “Active” in each case. The compound further returned an inhibition in [2] of 100%.

Consider `Cc1noc(C)c1-c1ccc2c(c1)C(c1ccccc1)N(CC(=O)NCCCCCC(=O)Nc1cccc3c1CN(C1CCC(=O)NC1=O)C3=O)C(=O)N2C` (stereo unspecified), for which the midpoint of inhibition in test [1], the IC50, lay at 99.1 nM. The compound further showed an inhibition in [2] of 98%.

`Cc1noc(C)c1-c1ccc2c(c1)C(c1ccccc1)N(Cc1cn(CCOCCOCCOCCOCC(=O)Nc3cccc4c3C(=O)N(C3CCC(=O)NC3=O)C4=O)nn1)C(=O)N2C` (stereo unspecified) yielded an IC50 in test [1] of 173 nM. The inhibition in [2] is 60%.

`Cc1noc(C)c1-c1ccc2c(c1)C(c1ccccc1)N(CC(=O)NCCCCCCC(=O)Nc1cccc3c1CN(C1CCC(=O)NC1=O)C3=O)C(=O)N2C` (stereo unspecified) gave an IC50 in test [1] of 80.6 nM. Also, the inhibition in test [2] came out at 100%.

In the case of `Cc1noc(C)c1-c1ccc2c(c1)C(c1ccccc1)N(Cc1cn(CCOCCOCCOCCOCC(=O)Nc3cccc4c3CN(C3CCC(=O)NC3=O)C4=O)nn1)C(=O)N2C` (stereo unspecified), the IC50 in test [1] came out at 22.6 nM. Moreover, the inhibition entry in the test with HL-60, with Raji and in the test on THP-1 [3] was “Active” each time. Also, the inhibition in test [2] was found to be 100%.

As to `Cc1noc(C)c1-c1ccc2c(c1)C(c1ccccc1)N(CCCCCC(=O)Nc1cccc3c1CN(C1CCC(=O)NC1=O)C3=O)C(=O)N2C` (stereo unspecified), in test [1], the IC50 worked out at 135 nM. In test [2], this compound had an inhibition of 93%.

As to `Cc1noc(C)c1-c1ccc2c(c1)C(c1ccccc1)N(Cc1cn(CCOCCOCC(=O)Nc3cccc4c3C(=O)N(C3CCC(=O)NC3=O)C4=O)nn1)C(=O)N2C` (stereo unspecified), the IC50 in test [1] stood at 67.7 nM; with THP-1 [4], 1660 nM. Moreover, the inhibition entry in the test with HL-60, in the test with Raji and in the test on THP-1 [3] was “Active” throughout. Further, the inhibition in [2] was 93%.

`Cc1noc(C)c1-c1ccc2c(c1)C(c1ccccc1)N(Cc1cn(CCOCCOCCOCC(=O)Nc3cccc4c3C(=O)N(C3CCC(=O)NC3=O)C4=O)nn1)C(=O)N2C` (stereo unspecified): the IC50 in test [1] worked out at 68.5 nM; with THP-1 [4], 1750 nM. Besides, the inhibition entry with HL-60, in the test on Raji and with THP-1 [3] was “Active” each time. In [2], this compound gave an inhibition of 86%.

With `Cc1sc2c(c1C)C(c1ccc(Cl)cc1)=N[C@@H](CC(=O)OC(C)(C)C)c1nnc(C)n1-2`, the inhibition entry in the test with HL-60, with Raji and with THP-1 [3] was “Active” in each case.

Take `Cc1noc(C)c1-c1ccc2c(c1)C(c1ccccc1)NC(=O)N2C` (stereo unspecified): the IC50 in test [1] was determined as 46.4 nM; in the test with THP-1 [4], 3260 nM. In addition, the inhibition entry in the test with HL-60, with Raji and in the test on THP-1 [3] was “Active” each time. Moreover, the result in test [7] was inactive. Besides, the inhibition in [2] came out at 100%.

In turn, `Cc1noc(C)c1-c1ccc2c(c1)C(c1ccccc1)N(CC(=O)NCCC(=O)Nc1cccc3c1CN(C1CCC(=O)NC1=O)C3=O)C(=O)N2C` (stereo unspecified) yielded an IC50 in test [1] of 132 nM. Also, the inhibition in [2] was found to be 94%.
